Measurements published in ChEMBL document CHEMBL2331374, “Novel leucine ureido derivatives as inhibitors of aminopeptidase N (APN)” (Bioorg Med Chem, 2013).

What was measured:
Aminopeptidase N [1] = target: T1, Aminopeptidase N (Sus scrofa, UniProt P15145); experiment: Inhibition of pig microsomal aminopeptidase N using L-leu-p-nitroanilide as substrate incubated for 5 mins prior to substrate addition measured after 30 mins by spectrophotometric analysis
T1 sequence (P15145 whole entry): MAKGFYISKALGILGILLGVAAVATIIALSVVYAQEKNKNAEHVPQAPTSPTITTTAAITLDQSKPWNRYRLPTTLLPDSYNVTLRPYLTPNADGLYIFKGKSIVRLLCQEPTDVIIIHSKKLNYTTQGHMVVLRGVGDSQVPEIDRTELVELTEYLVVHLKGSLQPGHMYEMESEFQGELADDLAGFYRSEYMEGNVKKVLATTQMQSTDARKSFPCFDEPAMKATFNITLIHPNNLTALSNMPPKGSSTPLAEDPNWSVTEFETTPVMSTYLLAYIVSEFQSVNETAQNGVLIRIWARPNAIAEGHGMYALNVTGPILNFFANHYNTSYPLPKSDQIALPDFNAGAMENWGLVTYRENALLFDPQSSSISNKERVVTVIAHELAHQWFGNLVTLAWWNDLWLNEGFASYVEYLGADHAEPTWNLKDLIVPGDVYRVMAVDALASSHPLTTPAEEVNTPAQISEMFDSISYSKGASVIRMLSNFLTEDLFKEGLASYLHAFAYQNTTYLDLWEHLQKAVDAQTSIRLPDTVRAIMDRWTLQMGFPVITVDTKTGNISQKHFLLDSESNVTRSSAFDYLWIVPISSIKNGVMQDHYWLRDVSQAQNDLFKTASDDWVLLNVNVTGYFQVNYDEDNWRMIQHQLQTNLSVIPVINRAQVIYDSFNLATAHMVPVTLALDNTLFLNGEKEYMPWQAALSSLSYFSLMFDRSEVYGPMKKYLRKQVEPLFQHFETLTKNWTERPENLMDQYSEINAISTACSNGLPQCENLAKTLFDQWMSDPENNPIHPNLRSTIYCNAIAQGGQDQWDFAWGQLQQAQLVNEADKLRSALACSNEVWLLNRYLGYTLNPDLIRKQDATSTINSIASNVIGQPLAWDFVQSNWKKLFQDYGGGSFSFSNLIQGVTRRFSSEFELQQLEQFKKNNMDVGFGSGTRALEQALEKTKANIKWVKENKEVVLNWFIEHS
Outline: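 Porcine kidney microsomal aminopeptidase in 50 mM PBS, pH 7.2. Compounds at various concentrations preincubated with enzyme 5 min at 37 °C, then L-leu-p-nitroanilide added and incubated 30 min at 37 °C. IC50 from triplicate experiments, mean ± SD.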

[2] = target: Histone deacetylase 1/3/5/8 (Homo sapiens, UniProt Q13547+O15379+Q9UQL6+Q9BY41); experiment: Inhibition of HDAC1/HDAC3/HDAC5/HDAC8 in human HeLa nuclear extract using Boc-Lys(acetyl)-AMC as substrate incubated for 5 mins prior to substrate measured after 30 mins by spectrophotometric analysis; type: protein assay
Aminopeptidase N [3] = target: Aminopeptidase N (Homo sapiens, UniProt P15144); experiment: Inhibition of aminopeptidase N in human ES2 cells using L-leu-p-nitroanilide as substrate incubated for 5 mins prior to substrate addition measured after 30 mins by spectrophotometric analysis; type: cell-based
Outline: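 Whole ES-2 cell suspension in PBS (1 × 10^5 cells/well) used as enzyme source. Compounds at various concentrations preincubated 5 min at 37 °C, then L-leu-p-nitroanilide added and incubated 30 min at 37 °C. IC50 from triplicate experiments, mean ± SD.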

U-937 = experiment: Antiproliferative activity against human U937 cells after 48 hrs by MTT assay; type: functional, cell-based; settings: U-937, 48 h
Outline: (§1)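 Cells grown in RPMI1640 with FBS at 37 °C, 5% CO2; seeded 5000/well, 4 h before adding inhibitor at varied concentrations. After 48 h, 1% MTT added for 4 h, formazan dissolved in DMSO (15 min mixing), OD read at 570 nm. IC50 from three independent experiments, mean values.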

[4] = Antiproliferative activity against human ES2 cells after 48 hrs by MTT assay; type: functional, cell-based; settings: ES-2, 48 h; outline: as §1

Sequence of Aminopeptidase N (Homo sapiens, UniProt P15144) (P15144 whole entry): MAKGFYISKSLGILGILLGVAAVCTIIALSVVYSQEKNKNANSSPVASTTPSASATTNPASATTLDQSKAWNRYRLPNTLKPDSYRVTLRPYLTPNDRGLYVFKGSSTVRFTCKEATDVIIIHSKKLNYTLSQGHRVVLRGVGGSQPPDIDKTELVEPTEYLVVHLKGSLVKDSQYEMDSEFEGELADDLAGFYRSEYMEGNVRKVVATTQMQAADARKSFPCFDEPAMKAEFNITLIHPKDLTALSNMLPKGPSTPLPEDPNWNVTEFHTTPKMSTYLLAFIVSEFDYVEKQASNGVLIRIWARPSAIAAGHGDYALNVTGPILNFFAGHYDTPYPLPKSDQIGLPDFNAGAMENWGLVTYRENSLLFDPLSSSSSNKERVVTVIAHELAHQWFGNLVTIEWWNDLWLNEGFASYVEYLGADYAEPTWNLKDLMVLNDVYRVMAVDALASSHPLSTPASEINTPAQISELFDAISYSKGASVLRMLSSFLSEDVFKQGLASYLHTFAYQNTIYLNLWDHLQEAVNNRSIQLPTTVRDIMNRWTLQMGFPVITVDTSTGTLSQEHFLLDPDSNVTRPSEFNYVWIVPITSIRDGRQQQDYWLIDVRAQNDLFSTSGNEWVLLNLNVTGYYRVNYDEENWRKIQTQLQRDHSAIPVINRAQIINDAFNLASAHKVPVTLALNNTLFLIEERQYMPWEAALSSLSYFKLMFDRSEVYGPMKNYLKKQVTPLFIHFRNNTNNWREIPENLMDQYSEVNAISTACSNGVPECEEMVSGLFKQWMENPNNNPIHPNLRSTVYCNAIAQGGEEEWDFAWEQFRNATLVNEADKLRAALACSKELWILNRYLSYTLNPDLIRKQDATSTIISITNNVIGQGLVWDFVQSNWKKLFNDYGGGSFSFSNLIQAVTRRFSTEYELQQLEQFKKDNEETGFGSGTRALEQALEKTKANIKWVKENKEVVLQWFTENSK

Row | SMILES | IC50 (Aminopeptidase N [1]) | IC50 [2] | IC50 (Aminopeptidase N [3]) | IC50 (U-937) | IC50 [4]
1 | CC(C)C[C@H](NC(=O)Nc1ccccc1)C(=O)NO | 1.15 µM | > 100 µM | – | – | –
2 | CC(C)C[C@H](NC(=O)Nc1cccc(F)c1)C(=O)NO | 1.9 µM | > 100 µM | – | – | –
3 | CC(C)C[C@H](NC(=O)Nc1cccc(Cl)c1)C(=O)NO | 1.66 µM | > 100 µM | – | – | –
4 | CC(C)C[C@H](NC(=O)Nc1cccc(Br)c1)C(=O)NO | 0.58 µM | > 100 µM | – | – | –
5 | Cc1cccc(NC(=O)N[C@@H](CC(C)C)C(=O)NO)c1 | 0.24 µM | > 100 µM | – | – | –
6 | COc1cccc(NC(=O)N[C@@H](CC(C)C)C(=O)NO)c1 | 1.36 µM | > 100 µM | – | – | –
7 | CC(C)C[C@H](NC(=O)Nc1cccc(C(F)(F)F)c1)C(=O)NO | 1.97 µM | > 100 µM | – | – | –
8 | CC(C)C[C@H](NC(=O)Nc1cccc(O)c1)C(=O)NO | 1.7 µM | > 100 µM | – | – | –
9 | CC(C)C[C@H](NC(=O)NCc1ccccc1F)C(=O)NO | 1.38 µM | > 100 µM | – | – | –
10 | CC(C)C[C@H](NC(=O)NCc1ccccc1Cl)C(=O)NO | 0.22 µM | > 100 µM | 0.65 µM | – | –
11 | CC(C)C[C@H](NC(=O)NCc1ccccc1Br)C(=O)NO | 0.13 µM | > 100 µM | 0.73 µM | – | –
12 | Cc1ccccc1CNC(=O)N[C@@H](CC(C)C)C(=O)NO | 0.9 µM | > 100 µM | – | – | –
13 | CC(C)C[C@H](NC(=O)NCc1cccc(Cl)c1)C(=O)NO | 0.35 µM | > 100 µM | – | – | –
14 | Cc1cccc(CNC(=O)N[C@@H](CC(C)C)C(=O)NO)c1 | 0.44 µM | > 100 µM | – | – | –
15 | CC(C)C[C@H](NC(=O)Nc1ccccc1F)C(=O)NO | 0.52 µM | > 100 µM | – | – | –
16 | CC(C)C[C@H](NC(=O)Nc1ccccc1Cl)C(=O)NO | 0.093 µM | > 100 µM | 1.31 µM | > 1000 µM | 615 µM
17 | CC(C)C[C@H](NC(=O)Nc1ccccc1Br)C(=O)NO | 0.06 µM | > 100 µM | 0.53 µM | > 1000 µM | 405 µM
18 | Cc1ccccc1NC(=O)N[C@@H](CC(C)C)C(=O)NO | 0.18 µM | > 100 µM | 0.61 µM | – | –
19 | COc1ccccc1NC(=O)N[C@@H](CC(C)C)C(=O)NO | 0.13 µM | > 100 µM | 0.7 µM | > 1000 µM | 480 µM
20 | CC(C)C[C@H](NC(=O)Nc1ccccc1C(F)(F)F)C(=O)NO | 0.79 µM | > 100 µM | – | – | –
21 | CC(C)C[C@H](NC(=O)Nc1ccccc1O)C(=O)NO | 11.9 µM | > 100 µM | – | – | –
22 | CC(C)C[C@H](NC(=O)[C@@H](O)[C@H](N)Cc1ccccc1)C(=O)O [UBENIMEX] | – | > 100 µM | – | > 1000 µM | 620 µM
